Test results reported in ChEMBL document CHEMBL1121727, “Synthesis and biological activity of certain derivatives of oxazinomycin and related oxadiazole nucleosides” (J Med Chem, 1981).
The source made the active and inactive calls. No cut-off for these calls is given here.

What was measured:
Human alphaherpesvirus 1 [1] = assay: In vitro antiviral activity against herpes simplex virus/1(HSV/1) expressed as viral rating (VR); Inactive; assay type: functional, organism-based
In short: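 Tested in vitro in KB cells infected with HSV type 1 at 1000 to 1 μg/mL. Plates were incubated 72 h at 37 °C, and inhibition of viral cytopathic effect was scored as a virus rating (VR). VR ≥ 0.5 was taken as moderate to definite activity. Ribavirin and acyclovir served as controls.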

L1210 [2] = assay: Antitumor activity against L1210 cells; Inactive; assay type: functional, cell-based; details: Mus musculus
P388 = assay: Antitumor activity against leukemia P388 cells; Inactive; assay type: functional, cell-based; details: Mus musculus
Human alphaherpesvirus 1 [3] = assay: In vitro antiviral activity against herpes simplex virus/1(HSV/1) expressed as viral rating (VR); assay type: functional
In short: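 Antiviral assay in KB cells against HSV type 1 over 1000 to 1 μg/mL. Inhibition of viral cytopathic effect was read after 72 h at 37 °C and scored as virus rating (VR). VR ≥ 0.5 was taken as moderate to definite activity. Ribavirin and acyclovir served as controls.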

HeLa = assay: Antitumor activity against HeLa cells; assay type: functional, cell-based; details: Homo sapiens
L1210 [4] = assay: Antitumor activity against L1210 cells; assay type: functional, cell-based; details: Mus musculus
L1210 [5] = assay: Inhibition of RNA, DNA, and protein synthesis in L1210 cells at 8*10e-7 M.

Compound	Activity (L1210 [2])	Activity (P388)	VR (Human alphaherpesvirus 1 [3])	further results
O=c1[nH]c(=O)n([C@H]2C[C@H](O)[C@@H](CO)O2)o1	inactive	inactive		VR (Human alphaherpesvirus 1 [1]): inactive
NC(=O)c1ncn([C@@H]2O[C@H](CO)[C@@H](O)[C@H]2O)n1 [RIBAVIRIN]			1.2	
O=c1nc2c(co1)[C@@H]1O[C@H](CO)[C@@H](O)[C@@H]1O2	inactive	inactive		
CC(=O)O[C@H]1C[C@H](c2coc(=O)[nH]c2=O)O[C@@H]1CO	inactive	inactive		
C[C@H]1OC(c2coc(=O)[nH]c2=O)[C@H](O)[C@@H]1O (some centres not stated)	inactive	inactive		
O=c1[nH]c(=O)c([C@@H]2O[C@H](COP(=O)(O)O)[C@@H](O)[C@H]2O)co1	inactive	inactive		
O=c1[nH]c(=O)c([C@@H]2O[C@H](CO)[C@@H](O)[C@H]2O)co1				IC50 (HeLa): 500 nM; IC50 (L1210 [4]): 300 nM; Inhibition (L1210 [5]): 5%
Nc1nc2c(ncn2COCCO)c(=O)[nH]1 [ACYCLOVIR]			1.4	
O=c1[nH]oc(=O)[nH]1	inactive	inactive		VR (Human alphaherpesvirus 1 [1]): inactive
O=c1[nH]c(=O)n(C2O[C@H](CO)[C@@H](O)[C@H]2O)o1 (some centres not stated)	inactive	inactive	0.65	
